Data: ChEMBL document CHEMBL4145519, “Structural investigations on coumarins leading to chromeno[4,3-c]pyrazol-4-ones and pyrano[4,3-c]pyrazol-4-ones: New scaffolds for the design of the tumor-associated carbonic anhydrase isoforms IX and XII” (Eur J Med Chem, 2018)
pKi: −log10 of the molar value. The source made the active and inactive calls. The calls are words filed in the database; no cut-off is given here.

Experiments:
Carbonic anhydrase 9 = Carbonic anhydrase 9 (Homo sapiens, UniProt Q16790); assay: Inhibition of human CA9 after 15 mins by stopped-flow CO2 hydration assay
Carbonic anhydrase 12 = Carbonic anhydrase 12 (Homo sapiens, UniProt O43570); assay: Inhibition of human CA12 after 15 mins by stopped-flow CO2 hydration assay
Carbonic anhydrase 2 = Carbonic anhydrase 2 (Homo sapiens, UniProt P00918); assay: Inhibition of human CA2 after 15 mins by stopped-flow CO2 hydration assay
Carbonic anhydrase 1 = Carbonic anhydrase 1 (Homo sapiens, UniProt P00915); assay: Inhibition of human CA1 after 15 mins by stopped-flow CO2 hydration assay
HT-29 [1] = assay: Antiproliferative activity against human HT-29 cells at 30 to 300 uM after 48 hrs under normoxic conditions by MTT assay; format: functional, cell-based
Procedure, shortened: (§1)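 HT-29 colon cancer cells in DMEM high glucose with 20% FBS were seeded at 1·10^4/well. After 24 h they were exposed to 0–300 μM compound for 16, 48 or 72 h in air (20% O2, 5% CO2, 37 °C). MTT (1 mg/ml) was added for 30 min, formazan dissolved in DMSO and read at 550 nm. Viability is relative to untreated control (100%). Quadruplicates on ≥3 cell batches, mean ± SEM.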

HT-29 [2] = assay: Antiproliferative activity against human HT-29 cells at 100 uM after 72 hrs under hypoxic conditions by MTT assay; format: functional
Procedure, shortened: (§2)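 Hypoxic workstation at 0.1% O2, 5% CO2 and residual N2. HT-29 cells (DMEM high glucose, 20% FBS; 1·10^4/well) were treated 24 h post-plating with 0–300 μM compound for 16, 48 or 72 h. Viability was measured by MTT reduction (1 mg/ml, 30 min, 37 °C; DMSO-dissolved formazan, A550) and expressed as % of untreated control. Quadruplicates, ≥3 batches, mean ± SEM.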

HT-29 [3] = assay: Antiproliferative activity against human HT-29 cells at 100 uM after 48 hrs under normoxic conditions by MTT assay; format: functional; procedure, shortened: as §1
HT-29 [4] = assay: Antiproliferative activity against human HT-29 cells at 30 to 300 uM after 16 hrs under normoxic conditions by MTT assay; format: functional, cell-based; procedure, shortened: as §1
HT-29 [5] = assay: Antiproliferative activity against human HT-29 cells at 30 to 300 uM after 72 hrs under hypoxic conditions by MTT assay; format: functional, cell-based; procedure, shortened: as §2
[6] = Solubility of the compounds at 300 uM; format: physicochemical
HT-29 [7] = assay: Antiproliferative activity against human HT-29 cells at 30 to 100 uM after 16 hrs under normoxic conditions by MTT assay; format: functional, cell-based; procedure, shortened: as §1
HT-29 [8] = assay: Antiproliferative activity against human HT-29 cells at 30 to 100 uM after 48 hrs under normoxic conditions by MTT assay; format: functional, cell-based; procedure, shortened: as §1
HT-29 [9] = assay: Antiproliferative activity against human HT-29 cells at 30 to 300 uM after 48 hrs under hypoxic conditions by MTT assay; format: functional, cell-based; procedure, shortened: as §2
HT-29 [10] = assay: Antiproliferative activity against human HT-29 cells at 30 to 100 uM after 72 hrs under hypoxic conditions by MTT assay; format: functional, cell-based; procedure, shortened: as §2
HT-29 [11] = assay: Antiproliferative activity against human HT-29 cells at 30 to 100 uM after 72 hrs under normoxic conditions by MTT assay; format: functional, cell-based; procedure, shortened: as §1
HT-29 [12] = assay: Antiproliferative activity against human HT-29 cells after 16 hrs under normoxic conditions by MTT assay; format: functional, cell-based; procedure, shortened: as §1
HT-29 [13] = assay: Antiproliferative activity against human HT-29 cells at 30 uM after 48 hrs under hypoxic conditions by MTT assay; format: functional; procedure, shortened: as §2

Sequence of Carbonic anhydrase 12 (O43570 whole entry): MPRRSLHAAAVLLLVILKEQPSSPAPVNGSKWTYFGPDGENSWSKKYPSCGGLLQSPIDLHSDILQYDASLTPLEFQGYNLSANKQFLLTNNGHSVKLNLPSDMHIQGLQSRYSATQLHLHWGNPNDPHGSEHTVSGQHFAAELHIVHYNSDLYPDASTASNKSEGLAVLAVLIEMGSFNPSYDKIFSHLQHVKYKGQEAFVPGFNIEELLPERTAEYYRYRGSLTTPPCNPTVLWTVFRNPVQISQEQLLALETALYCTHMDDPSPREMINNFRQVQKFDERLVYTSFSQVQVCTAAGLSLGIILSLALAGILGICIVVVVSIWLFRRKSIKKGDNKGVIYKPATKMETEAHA
Sequence of Carbonic anhydrase 1 (P00915 whole entry): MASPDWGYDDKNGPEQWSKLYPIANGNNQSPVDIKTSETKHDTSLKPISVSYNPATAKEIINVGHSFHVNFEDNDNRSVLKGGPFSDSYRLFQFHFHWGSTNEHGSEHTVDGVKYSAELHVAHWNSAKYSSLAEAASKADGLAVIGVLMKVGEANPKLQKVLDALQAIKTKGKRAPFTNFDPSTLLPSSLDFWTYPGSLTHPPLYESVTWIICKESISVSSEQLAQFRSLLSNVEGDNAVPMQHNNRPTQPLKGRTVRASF

Row | pKi (Carbonic anhydrase 9) | pKi (Carbonic anhydrase 12) | pKi (Carbonic anhydrase 2) | pKi (Carbonic anhydrase 1) | SMILES | other results
1 | 6.10 | 5.22 | < 5.00 | < 5.00 | Cc1nn(-c2ccccc2)c2c1c(=O)oc1cc(Cl)c([N+](=O)[O-])cc12 | 
2 | 7.82 | < 5.00 | < 5.00 | < 5.00 | Cc1nn(-c2ccccc2)c2c1c(=O)oc1ccc(NC(=O)c3ccccc3)cc12 | Activity (HT-29 [1]): Active; Activity (HT-29 [2]): 40%; Activity (HT-29 [3]): 50%; Activity (HT-29 [4]): Active; Activity (HT-29 [5]): Active
3 | 7.58 | 6.29 | < 5.00 | < 5.00 | Cc1cc2c(c(C)nn2-c2ccccc2)c(=O)o1 | 
4 | 6.25 | 5.19 | < 5.00 | < 5.00 | CC(=O)c1cc2cc([N+](=O)[O-])c(Cl)cc2oc1=O | 
5 | 7.04 | 6.15 | < 5.00 | < 5.00 | COc1c(C(C)=O)c(=O)oc2ccc(Br)cc12 | 
6 | 7.44 | 6.34 | < 5.00 | < 5.00 | CC(=O)c1c(O)c2ccccc2oc1=O | 
7 | 6.43 | 6.14 | < 5.00 | < 5.00 | Cc1nn(Cc2ccccc2)c2c1c(=O)oc1ccccc12 | 
8 |  | < 5.00 | < 5.00 | < 5.00 | Cc1ccc(-n2nc(C)c3c(=O)oc4ccccc4c32)cc1 | solubility [6]: Insoluble; Activity (HT-29 [7]): Active; Activity (HT-29 [8]): Active
9 | 7.11 | 7.56 | < 5.00 | < 5.00 | Cc1nn(-c2ccccc2C(=O)O)c2c1c(=O)oc1ccccc12 | 
10 | 7.24 | 6.09 | < 5.00 | < 5.00 | Cc1nn(-c2ccccc2)c2c1c(=O)oc1cc(Cl)ccc12 | 
11 | 8.07 | 8.15 | < 5.00 | < 5.00 | Cc1nn(-c2ccccc2)c2c1c(=O)oc1ccc(Br)cc12 | 
12 | 7.60 | < 5.00 | < 5.00 | < 5.00 | Cc1c2c(=O)oc3ccc(Br)cc3c2nn1-c1ccccc1 | 
13 | 7.42 | 6.44 | < 5.00 | < 5.00 | Cc1nn(-c2ccccc2)c2c1c(=O)oc1ccc(NCc3ccccc3)cc12 | 
14 | 7.29 | 6.13 | < 5.00 | < 5.00 | CNc1ccc2oc(=O)c3c(C)nn(-c4ccccc4)c3c2c1 | 
15 | 7.50 | 6.09 | < 5.00 | < 5.00 | O=c1oc2ccccc2c2c1c(Cc1ccccc1)nn2Cc1ccccc1 | 
16 | 8.09 | 8.25 | < 5.00 | < 5.00 | CC(=O)c1c(O)c2cc(Br)ccc2oc1=O | solubility [6]: Insoluble; Activity (HT-29 [9]): Active; Activity (HT-29 [10]): Active; Activity (HT-29 [7]): Active; Activity (HT-29 [8]): Active; Activity (HT-29 [11]): Active; Activity (HT-29 [3]): 35%
17 | 6.39 | < 5.00 | < 5.00 | < 5.00 | Cc1nn(-c2ccc(Cl)cc2)c2c1c(=O)oc1ccccc12 | 
18 | 7.71 | 6.46 | < 5.00 | < 5.00 | Cn1nc(Cc2ccccc2)c2c(=O)oc3ccccc3c21 | 
19 | 6.09 | 5.34 | < 5.00 | < 5.00 | CC(=O)c1cc2ccc(Cl)cc2oc1=O | 
20 | 6.54 | 6.17 | < 5.00 | < 5.00 | O=c1oc2ccccc2c2nn(Cc3ccccc3)c(Cc3ccccc3)c12 | 

Row | pKi (Carbonic anhydrase 9) | pKi (Carbonic anhydrase 12) | pKi (Carbonic anhydrase 2) | pKi (Carbonic anhydrase 1) | SMILES | other results
21 | 7.57 | 6.19 | < 5.00 | < 5.00 | CC(=O)Nc1ccc2oc(=O)c3c(C)nn(-c4ccccc4)c3c2c1 | 
22 | 7.38 | < 5.00 | < 5.00 | < 5.00 | Cc1cc2nn(-c3ccccc3)c(C)c2c(=O)o1 | Activity (HT-29 [1]): Active; Activity (HT-29 [12]): Dose-dependent effect; Activity (HT-29 [9]): Active; Activity (HT-29 [5]): Active
23 | 7.45 | 6.44 | < 5.00 | < 5.00 | Cc1c2c(=O)oc3ccc([N+](=O)[O-])cc3c2nn1-c1ccccc1 | 
24 | 7.35 | 6.45 | < 5.00 | < 5.00 | CC(=O)c1c(O)c2cc([N+](=O)[O-])ccc2oc1=O | 
25 | 7.46 | < 5.00 | < 5.00 | < 5.00 | Cc1nn(-c2ccccc2)c2c1c(=O)oc1ccc(N)cc12 | Activity (HT-29 [1]): Active; Activity (HT-29 [9]): Active; Activity (HT-29 [4]): Active; Activity (HT-29 [5]): Active
26 | 7.35 | 6.16 | < 5.00 | < 5.00 | CC(=O)c1cc2cc([N+](=O)[O-])ccc2oc1=O | 
27 | 8.02 | 8.24 | < 5.00 | < 5.00 | Cc1nn(-c2ccccc2)c2c1c(=O)oc1ccccc12 | Activity (HT-29 [1]): Active; Activity (HT-29 [12]): Dose-dependent effect; Activity (HT-29 [9]): Active
28 | 7.52 | < 5.00 | < 5.00 | < 5.00 | O=c1oc2ccccc2c2c1cnn2-c1ccccc1 | Activity (HT-29 [1]): Active; Activity (HT-29 [13]): <=70%; Activity (HT-29 [9]): Active; Activity (HT-29 [4]): Active
29 | 7.42 | 6.23 | < 5.00 | < 5.00 | Cc1c2c(=O)oc3ccccc3c2nn1-c1ccccc1 | 
30 | 6.26 | 7.48 | < 5.00 | < 5.00 | Cn1nc2c(c1Cc1ccccc1)c(=O)oc1ccccc12 | 
31 | 7.40 | < 5.00 | < 5.00 | < 5.00 | COc1ccc(-n2nc(C)c3c(=O)oc4ccccc4c32)cc1 | 
32 | 5.71 | 7.61 | < 5.00 | < 5.00 | Cc1nn(-c2ccc(C(=O)O)cc2)c2c1c(=O)oc1ccccc12 | 
33 | 7.57 | < 5.00 | < 5.00 | < 5.00 | Cc1nn(-c2ccccc2)c2c1c(=O)oc1ccc([N+](=O)[O-])cc12 | Activity (HT-29 [1]): Active; Activity (HT-29 [12]): Dose-dependent effect; Activity (HT-29 [9]): Active
34 | 7.42 | < 5.00 | < 5.00 | < 5.00 | O=c1oc2ccccc2c2nn(-c3ccccc3)cc12 | 
35 | 7.33 | 6.13 | < 5.00 | < 5.00 | CCOc1c(C(C)=O)c(=O)oc2ccc(Br)cc12 | 
36 | 6.82 | 8.11 | < 5.00 | < 5.00 | CC(=O)c1cc2ccccc2oc1=O [3-ACETYLCOUMARIN] | 
37 | 7.55 | 6.17 | < 5.00 | < 5.00 | COc1c(C(C)=O)c(=O)oc2ccccc12 | 
38 | 7.11 | 6.23 | < 5.00 | < 5.00 | Cc1nn(-c2ccccc2)c2c1c(=O)oc1ccc(NC(=O)Nc3ccccc3)cc12 | 
39 | 7.23 | 6.44 | < 5.00 | < 5.00 | Cc1nn(-c2ccccc2)c2c1c(=O)oc1ccc(N(C)C)cc12 | 
